# Sampled rows, rich in hits. Any-hit rate of the full collection: about 2.2%.
# Insulin prom inh – TRM-6 insulin promoter activity inhibition; 0.9% of 130,000 active; inhibition, % at 2 µM; AID 1273; TRM-6 cells (human fetal islet line), insulin promoter-eGFP reporter, imaging; reporter expression induced with tamoxifen;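 active = inhibition above the mean plus 3 SD, with well images judged a real hit on visual review, cut at about 60% in these data, passing the limit was not always enough; inconclusive = inhibition over the cutoff but images rejected on review; inactive = inhibition not above the cutoff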
# Ins promoter up – MIN6 insulin promoter up-regulation | MIN6 insulin promoter-GFP reporter, high-content imaging; stronger effect = higher value | z-score at 5 µM | 0.3% of 190,000 active | AID 1625;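 active = z-score above 3 at 5 µM with at least 500 cells counted in the well; inconclusive = wells under 500 cells, flagged as cytotoxic or low count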
# Wee1 stabilizer – human Wee1 degradation inhibition, primary screen; P30291; HeLa Luc-Wee1K328M stability, luciferase luminescence; 100% = proteasome inhibitor MG132 effect; reporter increase, % at 5 µM; 1.2% of 220,000 active; AID 1321;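 active = activation above the mean of all tested compounds plus 3 SD, set per screening run, cut at about 8.8% in these data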;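 also: cells exposed to compound for 20 h before luminescence read; 0% = DMSO alone and 100% = MG132 at 30 µM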
# Target sequence (P30291 whole entry K328M): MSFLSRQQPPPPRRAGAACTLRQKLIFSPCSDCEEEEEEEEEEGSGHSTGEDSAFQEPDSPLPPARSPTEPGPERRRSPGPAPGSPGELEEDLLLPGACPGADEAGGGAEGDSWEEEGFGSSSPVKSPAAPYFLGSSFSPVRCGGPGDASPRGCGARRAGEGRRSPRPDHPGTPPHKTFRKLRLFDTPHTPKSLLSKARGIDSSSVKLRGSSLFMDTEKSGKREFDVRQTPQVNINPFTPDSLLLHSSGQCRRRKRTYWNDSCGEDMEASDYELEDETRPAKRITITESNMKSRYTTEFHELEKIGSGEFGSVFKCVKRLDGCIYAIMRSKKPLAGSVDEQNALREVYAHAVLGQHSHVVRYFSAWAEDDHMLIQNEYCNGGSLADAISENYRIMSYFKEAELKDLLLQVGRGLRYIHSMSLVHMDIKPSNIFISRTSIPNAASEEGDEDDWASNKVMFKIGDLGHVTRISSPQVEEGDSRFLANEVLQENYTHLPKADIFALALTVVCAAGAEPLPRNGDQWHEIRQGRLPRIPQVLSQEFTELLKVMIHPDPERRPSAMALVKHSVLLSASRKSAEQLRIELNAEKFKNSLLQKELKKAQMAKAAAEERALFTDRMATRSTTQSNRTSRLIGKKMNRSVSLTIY
# Hsp70 act – transcriptional activators of Hsp70 | HeLa Hsp70 promoter luciferase reporter, luminescence; scaled: vehicle 0, proteasome-inhibitor control 100% | activation, % at 10 µM | 0.04% of 200,000 active;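 active = activation above the mean across all tested compounds plus 3 SD, cutoff set per campaign, cut at about 5.5% in these data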;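 also: 100% = MG132 at 30 µM as the positive control and 0% = DMSO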
# RBBP9 inhibitor – inhibitors of human serine hydrolase RBBP9. O75884. recombinant RBBP9, FP-Rh probe fluorescence polarization. inhibition, % at 7.94 µM. 0.2% of 220,000 active. AID 1515;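 active = inhibition above the campaign mean of all tested compounds plus 3 SD, cut at about 14% in these data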;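 also: plate controls were DMSO wells with RBBP9 for no effect and wells lacking RBBP9 protein for full effect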
#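 Material: RBBP9 protein. Amount: RBBP9 at 2.5 µM in dispensed solution, before mixing. Schedule: 30 min then 45 min, 25 °C. Medium: Tris buffer pH 8.0, NaCl, Pluronic. Measured by: fluorescence polarization. Measure: percent inhibition from mP, scaled between DMSO and no-protein wells. Replication: one well per compound.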
# MDM2 E3 inh – blocks human Mdm2 ubiquitin ligase activity | Q00987 | cell-based MDM2 ubiquitination luciferase reporter, 2 h; 0 = plate control, 100 = twice control, blank-subtracted | signal enhancement, % at 5 µM | 0.11% of 210,000 active;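 active = signal enhancement of 30% or more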;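 also: luminescence tracks abundance of the self-degrading MDM2-luciferase fusion protein; higher signal means inhibition of MDM2 E3 ligase activity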
#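 Assay system: stable mammalian line carrying autodegrading MDM2–luciferase fusion reporter; amount: 2000 cells seeded into each well; buffer or medium: DMEM; benchmarks: plate control and blank wells; signal: luciferase luminescence; timing: 2 h compound exposure at 37 °C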
# Wee1 degr conf – human Wee1 degradation inhibition, confirmation; shares compounds with Wee1 stabilizer; 4% of 1,100 active; HeLa Luc-Wee1K328M degradation, luminescence; vehicle 0%, proteasome-blocked wells 100%; activation, % at 5 µM; in the data active = activation above about 8.9%
# The depositor's hits bear a star; ? = inconclusive; . = not tested or not shown.
SMILES,Insulin prom inh,Ins promoter up,Wee1 stabilizer,Hsp70 act,RBBP9 inhibitor,MDM2 E3 inh,Wee1 degr conf
CCOC(=O)C1CCN(S(=O)(=O)c2ccc(NC(C)=O)c(Cl)c2)CC1,.,.,11*,.,1,-10,1
C/C(=N\NC(=O)c1ccc(N2CCCC2=O)cc1)c1ccncc1,.,-0.56,15*,.,0,-13,0
C/C(=N\NC(=O)CCc1ccccc1)C1C(=O)c2ccccc2C1=O,.,.,13*,0,-7,1,-1
COc1ccc(-n2nnnc2SCC(=O)Nc2nnn(C)n2)cc1,30,0.52,11*,0,-6,-10,-2
O=C(CCCCn1c(=O)c2ccccc2n(Cc2ccccc2)c1=O)NC1CCN(Cc2ccccc2)CC1,.,0.38,11*,0,-3,-5,0
COc1cc(/C=C2\CC/C(=C\c3cc(OC)c(OC)c(OC)c3)C2=O)cc(OC)c1OC,17,-0.26,4,0,8,4,.
CSc1ccccc1C(=O)NC1CCCCCC1,-11,0.79,14*,0,4,-23,2
O=C(CSc1nnc(NC(=O)c2ccco2)s1)NC1CCCCC1,-18,-0.38,0,0,-1,-1,.
CCC(C(=O)Nc1nccs1)c1ccccc1 (stereo not given),12,0.89,17*,0,-13,-15,1
Cc1ccc(S(=O)(=O)Cn2nnnc2CN2CCCC3(CCCCC3)C2)cc1,.,-0.94,0,0,-3,-5,.
C/C(=N\Nc1ccc(S(=O)(=O)Nc2ccc(Cl)cc2)cc1[N+](=O)[O-])c1ccc(N2CCOCC2)cc1,20,-0.87,12*,0,4,-1,0
CCC(C)NS(=O)(=O)c1ccc(NC(C)=O)cc1 (stereo not given),60,.,-2,0,-1,8,.
Cc1c(O)ccc2c(O)c(NC(=O)c3ccc4c(c3)CCC(C)(C)O4)c(=O)oc12,.,0.27,12*,.,-5,-13,-1
CCOc1ccccc1CNC(=O)C1CCN(C(=O)c2sccc2-n2cccc2)CC1,.,-0.73,0,0,-3,.,.
CCn1c(N2CCN(S(=O)(=O)c3ccc(Cl)cc3)CC2)nc2ccccc21,.,.,26*,0,4,-1,0
CCOC(=O)c1sc2nc(C)cc(-c3ccccc3)c2c1N,.,.,-2,-1,-2,-1,.
Cc1ccc(C(=O)Nc2cccc(C(=O)O)c2)cc1,-7,-0.88,-3,-1,-10,-24,.
COCCNC(=O)C1c2ccccc2C(=O)N(CCOC)C1c1ccc(F)cc1 (stereo not given),21,0.3,0,0,-3,-11,.
C(=N\Nc1nc2ccccc2[nH]1)/c1ccc2c(c1)OCCO2,.,-0.4,11*,.,1,-32,0
CCS(=O)(=O)c1ccc2c(c1)N(S(C)(=O)=O)CC(C(=O)NN)O2 (stereo not given),.,-0.14,-3,0,-4,-15,.
O=C(Nc1cccc(S(=O)(=O)N2CCOCC2)c1)C1CCCN(C(=O)c2ccc(Cl)cc2)C1 (stereo not given),.,-0.39,-1,.,-2,.,.
COc1ccc(NC(=O)CNS(=O)(=O)c2ccc(Cl)cc2)cc1OC,-31,0.04,15*,0,13,-65,3
N#Cc1cc(-c2ccc(Cl)cc2)cnc1Sc1ccc(F)cc1,.,.,-2,0,3,-18,.
CC1CCCCN1C(=O)Cn1c(=O)n(-c2ccc(F)cc2)c(=O)c2sccc21 (stereo not given),31,0.11,11*,0,-6,-10,4
O=C(Cn1ncc2c3ccccc3n(Cc3ccccc3)c2c1=O)NCc1ccco1,.,-0.56,-2,.,-6,-3,.
SMILES,Insulin prom inh,Ins promoter up,Wee1 stabilizer,Hsp70 act,RBBP9 inhibitor,MDM2 E3 inh,Wee1 degr conf
COC(=O)c1c(NC(NC(C)=O)C(Cl)(Cl)Cl)sc2c1CCCC2 (stereo not given),-46,-0.01,14*,0,-6,-15,4
Cc1cc(-n2nnc3ccccc32)nc2ccccc12,-6,.,13*,0,2,2,4
Cc1ccc2[nH]c(C)c(CCNC(=O)C3CCCCC3C(=O)OCC(F)(F)F)c2c1 (stereo not given),-8,-0.33,-3,0,-9,-7,.
C=CCNc1nc(Cl)nc(Nc2ccc(OC)cc2)n1,54,.,-1,0,-8,1,.
COc1ccc(NC(=O)Cc2ccccc2)cn1,33,-0.27,0,0,-1,-8,.
CN1/C(=C\C(=O)COC(=O)CNC(=O)c2ccccc2F)C(C)(C)c2ccccc21,.,-0.36,23*,0,1,3,-1
Cc1ccc(NC(=O)c2scc3c2CCCC3)cc1,10,0.02,12*,0,-3,-57,-2
COc1ccc(C)cc1NC(=O)C(CCS(C)(=O)=O)NC(C)=O (stereo not given),.,-1.5,0,1,-6,-12,.
CC1=C(C(=O)N2CCOCC2)C(c2ccccc2F)C2=C(CCCC2=O)N1 (stereo not given),-25,0.25,-1,0,1,-4,.
CCNC(=O)N1CCN(C(=O)NCC)CC1,.,0.29,3,0,-2,-7,.
COc1ccc(/C=C/C(=O)c2ccccc2)c(OC)c1,.,-0.26,7,0,-1,-33,.
COc1ccc(N2CCN(C(=O)CCN3C(=S)NC(C)(C)CC3C)CC2)cc1 (stereo not given),-47,-0.28,11*,0,-9,2,3
CS(=O)(=O)N1CCN(c2ccc(Cl)cc2[N+](=O)[O-])CC1,.,-0.09,6,0,1,-13,.
COc1ccc(S(=O)(=O)N2CCN(CC(=O)Nc3ccc(F)c(F)c3)CC2)cc1,-1,-0.24,12*,0,-9,-7,1
Cc1cc(C)n(-c2ccc(C(=O)Nc3ccccc3N3CCOCC3)cc2)n1,-39,-0.99,7,0,-2,-6,.
CC(=O)c1cccc(NC(=O)Cn2nc(-c3ccc(Cl)cc3)ccc2=O)c1,.,-0.48,4,0,-9,9,.
O=C(COc1ccc(F)cc1)N(c1ccccn1)C1CCCCC1,-56,.,2,0,-1,7,.
Cc1ccc(NC(=O)/C(=C\c2ccc([N+](=O)[O-])cc2)NC(=O)c2ccccc2)cc1,66,.,-1,1,-5,6,.
O=C(CCC1CCCC1)N1CCN(C(=O)c2cccnc2)CC1,-43,0.32,0,0,-4,-8,.
CC(=O)Nc1cccc(-c2csc(Nc3ncccn3)n2)c1,27,1.1,13*,0,-11,-17,5
COCCCNC(=S)N1CCN(c2ccccc2)CC1,-95,-0.07,-3,0,-2,-12,.
COc1ccc(NC(=O)COc2ccc(C(=O)NC3CCCc4ccccc43)cc2OC)cc1 (stereo not given),-120,0.17,16*,0,-1,-5,3
COc1cccc(Nc2nc3ccccc3n3cnnc23)c1,.,0.67,6,0,-8,-9,.

# Compound activity: PubChem, several laboratories
